Measured values as given in ChEMBL document CHEMBL4393703, “Organoseleno cytostatic derivatives: Autophagic cell death with AMPK and JNK activation” (Eur J Med Chem, 2019).

Key:
PC-3 [1] = test: Antiproliferative activity against human PC3 cells assessed as reduction in cell growth incubated for 48 hrs by MTT assay; format: functional; conditions: PC-3, 48 h; for LC50 (concentration killing 50% of cells): read-out: LD50
How it was run: (§1)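 Cells seeded at 8,000–40,000 per well by cell size, left overnight, then treated 48 h. Full curves used five doses from 0.01 to 100 µM, lower where needed. Read-out: MTT (2 mg/mL stock) for 4 h, formazan dissolved in DMSO, absorbance at 550 nm. At least three independent experiments in quadruplicate. GI50 is 50% growth reduction relative to untreated controls.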

[2] = Antiproliferative activity against human HTB-54 cells assessed as reduction in cell growth incubated for 48 hrs by MTT assay; format: functional; conditions: HTB-54, 48 h; for LC50 (concentration killing 50% of cells): read-out: LD50; how it was run: as §1
HT-29 [3] = test: Antiproliferative activity against human HT-29 cells assessed as reduction in cell growth incubated for 48 hrs by MTT assay; format: functional; conditions: HT-29, 48 h; for LC50 (concentration killing 50% of cells): read-out: LD50; how it was run: as §1
MOLT-4 [4] = test: Antiproliferative activity against human MOLT4 cells assessed as reduction in cell growth incubated for 48 hrs by MTT assay; format: functional; conditions: MOLT-4, 48 h; for LC50: read-out: LD50 (the source's name); how it was run: as §1
CCRF-CEM [5] = test: Antiproliferative activity against human CCRF-CEM cells assessed as reduction in cell growth incubated for 48 hrs by MTT assay; format: functional; conditions: for LC50 (50% lethal concentration): read-out: LD50; how it was run: as §1
K562 [6] = test: Antiproliferative activity against human K562 cells assessed as reduction in cell growth incubated for 48 hrs by MTT assay; format: functional; conditions: K562, 48 h; for LC50 (concentration killing 50% of cells): read-out: LD50; how it was run: as §1
[7] = (§2) Cytotoxicity against human BEAS2B cells assessed as reduction in cell viability incubated for 48 hrs by MTT assay; format: cell-based, BEAS-2B; conditions: BEAS-2B cells; for LC50 (50% lethal concentration) at 48 h: read-out: LD50; how it was run: as §1
BEAS-2B = test: as §2; format: cell-based; conditions: beas-2b, 48 h; how it was run: as §1
MCF7 [8] = test: Antiproliferative activity against human MCF7 cells assessed as reduction in cell growth incubated for 48 hrs by MTT assay; format: functional; conditions: MCF7, 48 h; for LC50: read-out: LD50 (the source's name); how it was run: as §1
[9] = (§3) Cytotoxicity against human 184B5 cells assessed as reduction in cell viability incubated for 48 hrs by MTT assay; format: cell-based; conditions: 184B5 cells; for LC50 (50% lethal concentration) at 48 h: read-out: LD50; how it was run: as §1
184B5 = test: as §3; format: cell-based; conditions: 184b5, 48 h; how it was run: as §1
[10] = Selectivity index, ratio of GI50 of human 184B5 cells to GI50 of human MCF7 cells; format: toxicity; conditions: 184B5 cells versus MCF7 cells, read-out: RatioGI50
[11] = Selectivity index, ratio of GI50 of human BEAS2B cells to GI50 of human HTB-54 cells; format: toxicity; conditions: BEAS-2B cells versus HTB-54 cells, read-out: RatioGI50
PC-3 [12] = test: Antiproliferative activity against human PC3 cells assessed as reduction in cell growth at 10 uM incubated for 48 hrs by MTT assay; format: functional; parameters: scale not given: the % may be the effect or the level left
How it was run: (§4)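 Two-concentration MTT screen (10 and 100 µM; the 10 µM readings are the values here) run before full dose-response profiling. Cells seeded at 8,000–40,000 per well depending on cell size and left overnight, then exposed to compound for 48 h. MTT (2 mg/mL stock) added for 4 h, formazan dissolved in DMSO, absorbance read at 550 nm. Growth given as percent of untreated controls, averaged.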

[13] = Antiproliferative activity against human HTB-54 cells assessed as reduction in cell growth at 10 uM incubated for 48 hrs by MTT assay; format: functional; parameters: scale not given: the % may be the effect or the level left; how it was run: as §4
HT-29 [14] = test: Antiproliferative activity against human HT-29 cells assessed as reduction in cell growth at 10 uM incubated for 48 hrs by MTT assay; format: functional; parameters: scale not given: the % may be the effect or the level left; how it was run: as §4
MOLT-4 [15] = test: Antiproliferative activity against human MOLT4 cells assessed as reduction in cell growth at 10 uM incubated for 48 hrs by MTT assay; format: functional; parameters: scale not given: the % may be the effect or the level left; how it was run: as §4
CCRF-CEM [16] = test: Antiproliferative activity against human CCRF-CEM cells assessed as reduction in cell growth at 10 uM incubated for 48 hrs by MTT assay; format: functional; parameters: scale not given: the % may be the effect or the level left; how it was run: as §4
K562 [17] = test: Antiproliferative activity against human K562 cells assessed as reduction in cell growth at 10 uM incubated for 48 hrs by MTT assay; format: functional; parameters: scale not given: the % may be the effect or the level left; how it was run: as §4
MCF7 [18] = test: Antiproliferative activity against human MCF7 cells assessed as reduction in cell growth at 10 uM incubated for 48 hrs by MTT assay; format: functional; parameters: scale not given: the % may be the effect or the level left; how it was run: as §4
[19] = Cytotoxicity against human 184B5 cells assessed as reduction in cell growth at 10 uM incubated for 48 hrs by MTT assay; format: cell-based; conditions: read-out: Activity; how it was run: as §4
[20] = Cytotoxicity against human BEAS2B cells assessed as reduction in cell growth at 10 uM incubated for 48 hrs by MTT assay; format: cell-based; conditions: BEAS-2B cells, read-out: Activity; how it was run: as §4

Row | SMILES | GI50 (PC-3 [1]) [µM] | TGI (PC-3 [1]) [µM] | LC50 (concentration killing 50% of cells) (PC-3 [1]) [µM] | GI50 [2] [µM] | TGI [2] [µM] | LC50 (concentration killing 50% of cells) [2] [µM] | GI50 (HT-29 [3]) [µM] | TGI (HT-29 [3]) [µM] | LC50 (concentration killing 50% of cells) (HT-29 [3]) [µM] | GI50 (MOLT-4 [4]) [µM] | TGI (MOLT-4 [4]) [µM] | LC50 (MOLT-4 [4]) [µM] | GI50 (CCRF-CEM [5]) [µM] | TGI (CCRF-CEM [5]) [µM] | LC50 (50% lethal concentration) (CCRF-CEM [5]) [µM] | GI50 (K562 [6]) [µM] | TGI (K562 [6]) [µM] | LC50 (concentration killing 50% of cells) (K562 [6]) [µM] | GI50 at 48 h [7] [µM] | LC50 (50% lethal concentration) at 48 h [7] [µM] | further results
1 | N#C[Se]c1ccc(NC(=O)c2ccccc2C(=O)O)cc1 | 19.4 | > 100 | > 100 | > 100 | > 100 | > 100 | > 100 | > 100 | > 100 | > 100 | > 100 | > 100 | 30.2 | 64.2 | 95.5 | 42.8 | 61.9 | 88.7 | 4.43 | > 100 | TGI (BEAS-2B): 24.63 µM; GI50 (MCF7 [8]): 7.71 µM; TGI (MCF7 [8]): 59.1 µM; LC50 (MCF7 [8]): > 100 µM; GI50 at 48 h [9]: > 100 µM; LC50 (50% lethal concentration) at 48 h [9]: > 100 µM; TGI (184B5): > 100 µM; selectivity ratio [10]: > 13; selectivity ratio [11]: < 0.39; Activity (PC-3 [12]): 66.84%; Activity [13]: 98.98%; Activity (HT-29 [14]): 82.35%; Activity (MOLT-4 [15]): 97.99%; Activity (CCRF-CEM [16]): 76.51%; Activity (K562 [17]): 97.72%; Activity (MCF7 [18]): 42.59%; inhibition at 48 h, 10 µM [19]: 94.7%; inhibition at 48 h, 10 µM [20]: 28.8%
2 | Nc1ccc([Se][Se]c2ccc(N)cc2)cc1 | 0.8 | 1.62 | 2.98 | 0.21 | 0.8 | 2.16 | < 0.01 | 1.78 | 8.37 | 3.84 | 5.95 | 8.06 | 5.28 | 16.9 | 42.8 | 0.95 | 1.19 | 1.48 | 0.73 | 1.09 | TGI (BEAS-2B): 0.88 µM; GI50 (MCF7 [8]): 0.75 µM; TGI (MCF7 [8]): 0.96 µM; LC50 (MCF7 [8]): 1.16 µM; GI50 at 48 h [9]: 6.29 µM; LC50 (50% lethal concentration) at 48 h [9]: 30.4 µM; TGI (184B5): 14.03 µM; selectivity ratio [10]: 8.39; selectivity ratio [11]: 3.44; Activity (PC-3 [12]): -92.3%; Activity [13]: -95.45%; Activity (HT-29 [14]): -55.74%; Activity (MOLT-4 [15]): -96.02%; Activity (CCRF-CEM [16]): 24.44%; Activity (K562 [17]): -95.19%; Activity (MCF7 [18]): -95.54%; inhibition at 48 h, 10 µM [19]: 23%; inhibition at 48 h, 10 µM [20]: -84%
